Publication PMC4608253 (Journal of chromatography. B, Analytical technologies in …, 2015)
Like-named read-outs stand apart in the source and are kept apart here.

Tests used:
[1] = format: physicochemical, mice; conditions: for Accuracy (RE, %) 25°C for 6 h / Accuracy (RE, %) Frozen for 30 days: stability in mice plasma/blood QC sample; for Accuracy (RE, %) Frozen for 30 days: −80°C; for Accuracy (RE, %) 4°C for 24 h: stability, extracted QC sample in auto-sampler
In short: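 Blank mouse blood spiked with analytes and vitamin C, then extracted with methanol containing daidzein internal standard (0.5 μM) by 1 min vortex. Spun at 20,000 × g for 15 min and dried under air. Three replicates per QC level were held unextracted at 25°C for 6 h, at −80°C for 30 days, or extracted in the 4°C autosampler for 24 h. Analysed by UPLC-MS/MS (C18, formic acid/acetonitrile, positive MRM); accuracy as RE.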

in vivo = format: in vivo, A/J mice; conditions: for detected in the blood: mice, oral XCHT extract 0.5 g/kg; for concentration in the PK study: oral XCHT 500 mg/kg
[2] = male A/J mouse, oral XCHT extract 500 mg/kg, blood, mean±SD, n=6
[3] = male A/J mouse, oral XCHT extract 500 mg/kg, blood, median (min~max), n=6
[4] = male, A/J, mouse, whole blood, po, 0.5 g/kg
[5] = male, A/J, mouse, whole blood, po, 500 mg/kg

| Structure (SMILES) | Accuracy (RE, %) 25°C for 6 h ([1]; spiked concentration 3.9) [%] | Accuracy (RE, %) 25°C for 6 h ([1]; spiked concentration 62.5) [%] | Accuracy (RE, %) 25°C for 6 h ([1]; spiked concentration 500) [%] | Accuracy (RE, %) Frozen for 30 days ([1]; spiked concentration 3.9) [%] | Accuracy (RE, %) Frozen for 30 days ([1]; spiked concentration 62.5) [%] | Accuracy (RE, %) Frozen for 30 days ([1]; spiked concentration 500) [%] | Accuracy (RE, %) 4°C for 24 h ([1]; spiked concentration 3.9) [%] | Accuracy (RE, %) 4°C for 24 h ([1]; spiked concentration 62.5) [%] | Accuracy (RE, %) 4°C for 24 h ([1]; spiked concentration 500) [%] | Accuracy (RE, %) 25°C for 6 h ([1]; spiked concentration 0.488) [%] | Accuracy (RE, %) Frozen for 30 days ([1]; spiked concentration 0.488) [%] | Accuracy (RE, %) 4°C for 24 h ([1]; spiked concentration 0.488) [%] | Accuracy (RE, %) 25°C for 6 h ([1]; spiked concentration 6.25) [%] | Accuracy (RE, %) Frozen for 30 days ([1]; spiked concentration 6.25) [%] | Accuracy (RE, %) 4°C for 24 h ([1]; spiked concentration 6.25) [%] | also measured |
| --- | --- | --- | --- | --- | --- | --- | --- | --- | --- | --- | --- | --- | --- | --- | --- | --- |
| CCCCC[C@H](O)CC(=O)CCc1ccc(O)c(OC)c1 [(6)-Gingerol, 6-gingernol] | 2.8 | −2.3 | −1.0 | 4.4 | −12.1 | 1.2 | 2.6 | −8.4 | 2 |  |  |  |  |  |  |  |
| COc1c(O[C@@H]2O[C@H](C(=O)O)[C@@H](O)[C@H](O)[C@H]2O)cc(O)c2c(=O)cc(-c3ccccc3)oc12 [Wogonoside, wogonoside] |  | 8.5 | 1.4 |  | 10.1 | 11.2 |  | 15.1 | 12.6 | 14.1 | −10.9 | 2.3 |  |  |  | AUC0-∞ (in vivo; [2]): 1.55574 ± 0.12091 µM·h; AUC(0-t) (in vivo; [2]): 1.44654 ± 0.33091 µM·h; Cmax (in vivo; [2]): 174 ± 42.1 nM; t1/2 (in vivo; [2]): 4.77 ± 1.24 h; Tmax (in vivo; [3]): 1.625 (0.083~3) h; Tmax (in vivo; mean±SD, A/J mice, oral XCHT 0.5 g/kg): 1.58 ± 1.63 h; detected in the blood (in vivo): detected |
| COc1ccc(-c2coc3cc(O)ccc3c2=O)cc1 [Formononetin, formononetin] | 8.0 | 11.8 | −10.9 | 13.5 | 13 | 4.9 | −8.9 | 13.6 | 5 |  |  |  |  |  |  |  |
| CC(C)=CCC[C@](C)(O)[C@H]1CC[C@]2(C)[C@@H]1[C@H](O)C[C@@H]1[C@@]3(C)CC[C@H](O[C@@H]4O[C@H](CO)[C@@H](O)[C@H](O)[C@H]4O[C@@H]4O[C@H](CO)[C@@H](O)[C@H](O)[C@H]4O)C(C)(C)[C@@H]3CC[C@]12C [Rg3, ginsenoside Rg3] |  |  | −4.3 |  |  | 0.4 |  |  | 0.4 | 9.2 | 8.0 | 1.57 | 9.2 | 8.0 | 8.64 | concentration in the PK study (in vivo; A/J mice, blood, time 5 min): 1.33±0.48; concentration in the PK study (in vivo; A/J mice, blood, time 30 min): 3.74±3.73; concentration in the PK study (in vivo; A/J mice, blood, time 360 min): 1.61±0.53 |
| CC1(C)[C@@H](O)CC[C@]2(C)[C@H]3C(=O)C=C4[C@@H]5C[C@@](C)(C(=O)O)CC[C@]5(C)CC[C@@]4(C)[C@]3(C)CC[C@@H]12 [GA, glycyrrhetinic acid] | 2.1 | 1.6 | 8.1 | 6.9 | 14.0 | 13.5 | 5.4 | 12 | 14.6 |  |  |  |  |  |  | Cmax (in vivo; [4]): 263 ± 87.3 nM; Tmax (in vivo; [4]): 7.25 ± 5.5 h; AUC(0-inf) (in vivo; [5]): 3.3 ± 1.18 µM·h; AUC(0-t) (in vivo; [5]): 3.3 ± 1.18 µM·h; Cmax (in vivo; [5]): 263 ± 87.3 nM; half-life (in vivo; [5]): 4.77 ± 1.93 h |
| C[C@H]1O[C@@H](O[C@H]2CC[C@@]3(C)[C@@H](CC[C@]4(C)[C@@H]3C=C[C@]35OC[C@@]6(CCC(C)(C)C[C@H]63)[C@@H](O)C[C@]54C)[C@]2(C)CO)[C@H](O)[C@@H](O[C@@H]2O[C@H](CO)[C@@H](O)[C@H](O)[C@H]2O)[C@H]1O [SSa, saikosaponin a] |  |  |  |  |  |  |  |  |  |  |  |  | −1.5 | 10.8 | 12 | Accuracy (RE, %) 25°C for 6 h ([1]; spiked concentration 0.39): 0.7%; Accuracy (RE, %) 25°C for 6 h ([1]; spiked concentration 50): 7.4%; Accuracy (RE, %) Frozen for 30 days ([1]; spiked concentration 0.39): −6.7%; Accuracy (RE, %) Frozen for 30 days ([1]; spiked concentration 50): 12.1%; Accuracy (RE, %) 4°C for 24 h ([1]; spiked concentration 0.39): −7.4%; Accuracy (RE, %) 4°C for 24 h ([1]; spiked concentration 50): 10.6%; concentration in the PK study (in vivo; A/J mice, blood, time 5 min): 0.69±0.26; concentration in the PK study (in vivo; A/J mice, blood, time 15 min): 1.17±0.88; concentration in the PK study (in vivo; A/J mice, blood, time 30 min): 1.02±0.75; concentration in the PK study (in vivo; A/J mice, blood, time 60 min): 1.15±0.77; concentration in the PK study (in vivo; A/J mice, blood, time 120 min): 0.85±0.51 |
| C[C@H]1O[C@@H](O[C@H]2CC[C@@]3(C)[C@@H](CC[C@]4(C)[C@@H]3C=C[C@]35OC[C@@]6(CCC(C)(C)C[C@H]63)[C@H](O)C[C@]54C)[C@]2(C)CO)[C@H](O)[C@@H](O[C@@H]2O[C@H](CO)[C@@H](O)[C@H](O)[C@H]2O)[C@H]1O [SSd, saikosaponin d] |  |  |  |  |  |  |  |  |  |  |  |  | −13.0 | 12.5 | 13.1 | Accuracy (RE, %) 25°C for 6 h ([1]; spiked concentration 0.049): 6.8%; Accuracy (RE, %) 25°C for 6 h ([1]; spiked concentration 50): 2.4%; Accuracy (RE, %) Frozen for 30 days ([1]; spiked concentration 0.049): 8.7%; Accuracy (RE, %) Frozen for 30 days ([1]; spiked concentration 50): 15.0%; Accuracy (RE, %) 4°C for 24 h ([1]; spiked concentration 0.049): −19%; Accuracy (RE, %) 4°C for 24 h ([1]; spiked concentration 50): 14.5%; AUC0-∞ (in vivo; [2]): 0.02584 ± 0.0185 µM·h; AUC(0-t) (in vivo; [2]): 0.02584 ± 0.0185 µM·h; Cmax (in vivo; [2]): 3.42 ± 0.74 nM; t1/2 (in vivo; [2]): 12.18 ± 5.32 h; Tmax (in vivo; [3]): 0.50 (0.125~0.5) h; detected in the blood (in vivo): detected |
| CC(C)=CCC[C@](C)(O[C@@H]1O[C@H](CO)[C@@H](O)[C@H](O)[C@H]1O)[C@H]1CC[C@]2(C)[C@@H]1[C@H](O)C[C@@H]1[C@@]3(C)CC[C@H](O)C(C)(C)[C@@H]3[C@@H](O[C@@H]3O[C@H](CO)[C@@H](O)[C@H](O)[C@H]3O)C[C@]12C [Rg1, ginsenoside Rg1] |  | 7.4 | 8.5 |  | 9.2 | 12.5 |  | 10.1 | 12.12 | 14.8 | 7.2 | 4.7 |  |  |  | concentration in the PK study (in vivo; A/J mice, blood, time 15 min): 0.80±0.50; concentration in the PK study (in vivo; A/J mice, blood, time 480 min): 1.16±0.29 |
| CC(C)=CCC[C@](C)(O[C@@H]1O[C@H](CO)[C@@H](O)[C@H](O)[C@H]1O)[C@H]1CC[C@]2(C)[C@@H]1[C@H](O)C[C@@H]1[C@@]3(C)CC[C@H](O[C@@H]4O[C@H](CO)[C@@H](O)[C@H](O)[C@H]4O[C@@H]4O[C@H](CO)[C@@H](O)[C@H](O)[C@H]4O)C(C)(C)[C@@H]3CC[C@]12C [Rd, Ginsenoside Rd] |  | −3.7 | −7.1 |  | 11.4 | 12.2 |  | 12.8 | 12.3 | 13.3 | 11.6 | −4 |  |  |  | concentration in the PK study (in vivo; A/J mice, blood, time 360 min): 5.07±6.67; concentration in the PK study (in vivo; A/J mice, blood, time 720 min): 6.23±7.96; concentration in the PK study (in vivo; A/J mice, blood, time 1440 min): 5.20±7.64 |
| C[C@@H]1O[C@@H](OC[C@H]2O[C@@H](Oc3c(-c4ccc(O)c(O)c4)oc4cc(O)cc(O)c4c3=O)[C@H](O)[C@@H](O)[C@@H]2O)[C@H](O)[C@H](O)[C@H]1O [rutin] |  |  |  |  |  |  |  |  |  |  |  |  | 3.1 | 8.5 | 12.7 | Accuracy (RE, %) 25°C for 6 h ([1]; spiked concentration 0.049): 13.2%; Accuracy (RE, %) 25°C for 6 h ([1]; spiked concentration 50): 6.3%; Accuracy (RE, %) Frozen for 30 days ([1]; spiked concentration 0.049): 8.3%; Accuracy (RE, %) Frozen for 30 days ([1]; spiked concentration 50): 7.9%; Accuracy (RE, %) 4°C for 24 h ([1]; spiked concentration 0.049): 9.3%; Accuracy (RE, %) 4°C for 24 h ([1]; spiked concentration 50): 12.1% |
| COc1cc(CCC(C)=O)ccc1O [zingerone] | 7.5 | −8.6 | −14.6 | −5.9 | −0.9 | 12.7 | 4.6 | −1 | 11.4 |  |  |  |  |  |  |  |
| O=c1c(O)c(-c2ccc(O)c(O)c2)oc2cc(O)cc(O)c12 [quercetin, quecertin] | −4.8 | −12.9 | 10.1 | −2.6 | 4.8 | 14.7 | −1.3 | 5.12 | 14.72 |  |  |  |  |  |  |  |
